Measurements taken from ChEMBL document CHEMBL2331230, “Synthesis, anticancer and antioxidant activities of 2,4,5-trimethoxy chalcones and analogues from asaronaldehyde: structure-activity relationship” (Eur J Med Chem, 2013).
Values after ≈ are worked out from the molar mass of the structure shown.

Legend:
MCF7 = assay: Cytotoxicity against human MCF7 cells assessed as growth inhibition after 72 hrs by MTT assay; assay type: functional, cell-based; conditions: MCF7, 72 h
How it was run: (§1)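 Cells grown in DMEM with 10% FBS, seeded at 10,000 per well, and treated after 24 h with a concentration series ending at […]; pristimerin as positive control. After 72 h, MTT (5 mg/ml) added for 3 h. Formazan dissolved in DMSO, read at 570 nm. IC50 is the concentration giving 50% growth inhibition; mean ± S.D. of three tests in triplicate.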

SW982 = assay: Cytotoxicity against human SW982 cells assessed as growth inhibition after 72 hrs by MTT assay; assay type: functional, cell-based; conditions: SW982, 72 h; how it was run: as §1
HeLa = assay: Cytotoxicity against human HeLa cells assessed as growth inhibition after 72 hrs by MTT assay; assay type: functional, cell-based; how it was run: as §1
[1] = Antioxidant activity in rat erythrocytes assessed as inhibition of phenyl hydrazine-induced haemolysis after 1 hr; assay type: functional, cell-based; conditions: erythrocyte
How it was run: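 20% PCV erythrocyte suspension made from rat blood. Samples at various concentrations combined with 0.5 mM phenyl hydrazine and erythrocyte suspension in phosphate buffered saline (3 ml total). Incubated 37 °C for 1 h, centrifuged 1000 g for 10 min, supernatant absorbance at 540 nm. α-Tocopherol as positive control.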

[2] = system: Radical scavenging activity; assay: Antioxidant activity assessed as DPPH free radical scavenging activity after 15 mins by spectrophotometric analysis; assay type: functional
How it was run: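 Test samples at several concentrations mixed with stock DPPH (final concentration not stated), made up to 3 ml in methanol, incubated 15 min. Absorbance at 517 nm read against a sample-free blank. Ascorbic acid at various concentrations as standard. Values are means of triplicates from three independent experiments.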

[3] = Antioxidant activity assessed as nitric oxide scavenging activity after 2.5 hrs by Griess assay; assay type: functional
How it was run: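 Sodium nitroprusside, 10 mM in phosphate saline buffer pH 7.4, added to samples at various concentrations and held 2.5 h at room temperature. Nitrite detected with Griess reagent at 546 nm against a blank. Inhibition (%) = (1 − A1/A0)×100, with A0 the control. Ascorbic acid as standard. Means of triplicates from three independent experiments.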

| Structure (SMILES) | IC50 (MCF7) | IC50 (SW982) | IC50 (HeLa) | IC50 [1] | IC50 [2] | IC50 [3] |
| --- | --- | --- | --- | --- | --- | --- |
| CC=Cc1cc(OC)c(OC)cc1OC [CIS-ASARONE] | 129 µM | > 150 µM | 126 µM | – | – | – |
| COc1cc(OC)c(OC)cc1/C=C/C(=O)c1ccc(F)cc1 | 30 µM | 32.5 µM | 28.6 µM | 2.216 µg/mL (≈ 7.01 µM) | 4.71 µg/mL (≈ 14.9 µM) | 1.963 µg/mL (≈ 6.21 µM) |
| COc1cc(OC)c(OC)cc1/C=C/C(=O)c1ccc([N+](=O)[O-])cc1 | > 150 µM | > 150 µM | > 150 µM | 2.337 µg/mL (≈ 6.81 µM) | 4.754 µg/mL (≈ 13.8 µM) | 1.982 µg/mL (≈ 5.77 µM) |
| COc1cc(OC)c(OC)cc1/C=C/C(=O)c1ccc(O)cc1O | 33.8 µM | 32.4 µM | 37.6 µM | 2.373 µg/mL (≈ 7.18 µM) | 4.368 µg/mL (≈ 13.2 µM) | 2.763 µg/mL (≈ 8.36 µM) |
| COc1cc(OC)c(OC)cc1/C=C/C(=O)c1cccc(C(F)(F)F)c1 | > 150 µM | > 150 µM | > 150 µM | 2.302 µg/mL (≈ 6.28 µM) | 5.153 µg/mL (≈ 14.1 µM) | 2.085 µg/mL (≈ 5.69 µM) |
| COc1ccc(C(=O)/C=C/c2cc(OC)c(OC)cc2OC)cc1 | 33.9 µM | 60.5 µM | 37.6 µM | 2.178 µg/mL (≈ 6.63 µM) | 4.394 µg/mL (≈ 13.4 µM) | 2.07 µg/mL (≈ 6.3 µM) |
| COc1cc(OC)c(OC)cc1/C=C/C(=O)c1ccc(Cl)cc1 | 29.5 µM | 58.5 µM | 36.5 µM | 2.298 µg/mL (≈ 6.91 µM) | 4.593 µg/mL (≈ 13.8 µM) | 2.014 µg/mL (≈ 6.05 µM) |
| COc1cc(OC)c(OC)cc1/C=C/C(=O)c1ccccc1 | > 150 µM | > 150 µM | > 150 µM | 2.225 µg/mL (≈ 7.46 µM) | 4.506 µg/mL (≈ 15.1 µM) | 2.012 µg/mL (≈ 6.74 µM) |
| COc1cc(OC)c(OC)cc1/C=C/C(=O)c1cc(O)ccc1O | > 150 µM | > 150 µM | > 150 µM | 2.103 µg/mL (≈ 6.37 µM) | 2.653 µg/mL (≈ 8.03 µM) | 2.444 µg/mL (≈ 7.4 µM) |
| COc1cc(OC)c(C2CC(=O)c3cc(O)ccc3O2)cc1OC (configuration not stated) | > 150 µM | > 150 µM | > 150 µM | 2.14 µg/mL (≈ 6.48 µM) | 4.566 µg/mL (≈ 13.8 µM) | 2.434 µg/mL (≈ 7.37 µM) |
| COc1cc(OC)c(OC)cc1/C=C/C(=O)c1ccc(N2CCOCC2)cc1 | > 150 µM | > 150 µM | > 150 µM | 2.121 µg/mL (≈ 5.53 µM) | 4.269 µg/mL (≈ 11.1 µM) | 2.078 µg/mL (≈ 5.42 µM) |
| COc1cc(OC)c(C(=O)/C=C/c2cc(OC)c(OC)cc2OC)c(OC)c1 | 51.4 µM | 96.5 µM | 108 µM | 2.134 µg/mL (≈ 5.49 µM) | 5.023 µg/mL (≈ 12.9 µM) | 1.977 µg/mL (≈ 5.09 µM) |
| COc1cc(OC)c(OC)cc1/C=C/C(=O)c1cccc([N+](=O)[O-])c1 | > 150 µM | 101 µM | 130 µM | 2.209 µg/mL (≈ 6.43 µM) | 4.309 µg/mL (≈ 12.6 µM) | 2.348 µg/mL (≈ 6.84 µM) |
| COc1cc(OC)c(OC)cc1/C=C/C(=O)c1ccc(-n2ccnc2)cc1 | > 150 µM | > 150 µM | > 150 µM | 2.481 µg/mL (≈ 6.81 µM) | 4.757 µg/mL (≈ 13.1 µM) | 1.972 µg/mL (≈ 5.41 µM) |
| Cc1c(C)c2c(c(C)c1O)CC[C@@](C)(CCC[C@H](C)CCC[C@H](C)CCCC(C)C)O2 [ALPHA-TOCOPHEROL] | – | – | – | 3.658 µg/mL (≈ 8.49 µM) | – | – |
